Measurements: PMC12671527 (Research in Pharmaceutical Sciences, 2025)
In brackets after ≈: the same amount, converted by molar mass.

Experiments:
Format in all cases: cell-based
[1] = tested on: Acinetobacter baumannii ATCC 1799; assay: MIC and MBC, broth microdilution; details: ATCC1799, 18 h
Procedure, shortened: (§1)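 Broth microdilution per CLSI. Isolates were revived from glycerol stocks, grown overnight in Mueller-Hinton broth and diluted to 10^6 CFU/mL, then mixed with equal volumes of serially diluted test compound, six wells per concentration. Plates ran 18 h at 37 °C with growth read at OD 570 nm; MIC was the lowest inhibiting concentration. MBC: clear wells streaked on agar for 24 h, 99.9% kill. Triplicate experiments. SI = MDCK IC50/MIC.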

[2] = tested on: Klebsiella pneumoniae ATCC 2814; assay: MIC and MBC, broth microdilution; details: ATCC2814, 18 h
Procedure, shortened: as §1

[3] = tested on: Pseudomonas aeruginosa ATCC 3197; assay: MIC and MBC, broth microdilution; details: ATCC3197, 18 h
Procedure, shortened: as §1

[4] = tested on: Enterococcus faecium ATCC 2316; assay: MIC and MBC, broth microdilution; details: ATCC2316, 18 h
Procedure, shortened: as §1

[5] = tested on: Staphylococcus epidermidis ATCC 700565; assay: MIC and MBC, broth microdilution; details: ATCC700565, 18 h
Procedure, shortened: as §1

[6] = tested on: Acinetobacter baumannii ATCC 1799; assay: Synergistic studies, broth microdilution checkerboard; details: levofloxacin combined with UP5, checkerboard, first no-growth well, triplicate
Procedure, shortened: (§2)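 Checkerboard broth microdilution in Mueller-Hinton broth. Each well held graded concentrations of the peptide and levofloxacin in crossed combination, plus inoculum at 10^6 CFU/mL before mixing. Plates ran 18 h at 37 °C with growth read at OD 570 nm. Combination MICs were determined in triplicate. FIC = sum of combined/alone MIC ratios, with 100 µM used as the denominator when the solo MIC exceeded 100 µM.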

[7] = tested on: Klebsiella pneumoniae ATCC 2814; assay: as above; details: levofloxacin combined with UP5, checkerboard, first no-growth well, triplicate
Procedure, shortened: as §2

[8] = tested on: Pseudomonas aeruginosa ATCC 3197; assay: Synergistic studies, broth microdilution checkerboard; details: levofloxacin combined with UP5, checkerboard, first no-growth well, triplicate
[9] = tested on: Enterococcus faecium ATCC 2316; assay: Synergistic studies, broth microdilution checkerboard; details: levofloxacin combined with UP5, checkerboard, first no-growth well, triplicate
Procedure, shortened: as §2

[10] = tested on: Staphylococcus aureus ATCC BAA-44; assay: as above; details: levofloxacin combined with UP5, checkerboard, first no-growth well, triplicate
Procedure, shortened: as §2

[11] = tested on: Staphylococcus epidermidis ATCC 700565; assay: as above; details: levofloxacin combined with UP5, checkerboard, first no-growth well, triplicate
Procedure, shortened: as §2

MIC [1]: > 100 µM | MIC [2]: > 100 µM | MIC [3]: 25 µM (≈ 9.03 µg/mL) | MIC [4]: 50 µM (≈ 18.1 µg/mL) | MIC [5]: 25 µM (≈ 9.03 µg/mL) | MIC in combination, Levofloxacin [6]: 12.5 µM | MIC in combination, Levofloxacin [7]: 25 µM | MIC in combination, Levofloxacin [8]: 12.5 µM | MIC in combination, Levofloxacin [9]: 12.5 µM | MIC in combination, Levofloxacin [10]: 12.5 µM | MIC in combination, Levofloxacin [11]: 6.25 µM
SMILES: C[C@H]1COc2c(N3CCN(C)CC3)c(F)cc3c(=O)c(C(=O)O)cn1c23 [Levofloxacin, levofloxacin]
